Experimental data: ChEMBL document CHEMBL4257595, “Improving the Selectivity of PACE4 Inhibitors through Modifications of the P1 Residue” (J Med Chem, 2018)
pIC50, pKi: −log10 of the molar value. Activity calls are given as the source filed them. The rule behind the calls is not given here. Square brackets hold non-standard residues; d marks the D form. Peptide text beside a SMILES is read from it. * marks the point of attachment. NH(4-amidinobenzyl) = N=C(N)c1ccc(CN*)cc1

Experiments:
LNCaP [1] = experiment: Antiproliferative activity against human LNCAP cells after 72 hrs by MTT assay; type: functional, cell-based; conditions: for pIC50: Homo sapiens, LNCaP, 72 h, read-out: IC50; for IC50: lncap
Method in brief: (§1)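 MTT proliferation read-out. DU145 cultured in RPMI-1640 with 5% FBS; LNCaP cultured in RPMI-1640 with 10% FBS. IC50 calculated from dose-response curves.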

Homo sapiens = organism: Homo sapiens; experiment: Selectivity ratio of Ki for recombinant human furin to Ki for recombinant human PACE4
Method in brief: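 Ratio of Ki values. Furin Ki measured at 0.54 nM enzyme in Hepes pH 7.5; PACE4 Ki measured at 20.18 nM enzyme in Bis-Tris pH 6.5. Both used 100 µM pGlu-RTKR-AMC with fluorescence at ex 370 / em 460 nm, and Ki came from Cheng-Prusoff (Morrison's equation for one PACE4 value).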

DU-145 [2] = experiment: Antiproliferative activity against human DU145 cells after 72 hrs by MTT assay; type: functional, cell-based; conditions: for pIC50: Homo sapiens, DU-145, 72 h, read-out: IC50; for IC50: du-145; method in brief: as §1
Furin = Furin (Homo sapiens, UniProt P09958); experiment: Inhibition of recombinant human furin using pGlu-Arg-Thr-Lys-Arg-AMC peptide as substrate by spectrofluorometry
Method in brief: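 Recombinant human furin at 0.54 nM (Km 5.040 µM) in 100 mM Hepes pH 7.5, 1 mM CaCl2, 1 mM β-mercaptoethanol and 1.8 mg/mL BSA. Substrate pGlu-RTKR-AMC at 100 µM per well. Fluorescence read at ex 370 / em 460 nm. Ki derived by Cheng-Prusoff.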

[3] = target: T1, Proprotein convertase subtilisin/kexin type 6 (Homo sapiens, UniProt P29122); experiment: Inhibition of recombinant human PACE4 using pGlu-Arg-Thr-Lys-Arg-AMC peptide as substrate by spectrofluorometry
T1 sequence (P29122 whole entry): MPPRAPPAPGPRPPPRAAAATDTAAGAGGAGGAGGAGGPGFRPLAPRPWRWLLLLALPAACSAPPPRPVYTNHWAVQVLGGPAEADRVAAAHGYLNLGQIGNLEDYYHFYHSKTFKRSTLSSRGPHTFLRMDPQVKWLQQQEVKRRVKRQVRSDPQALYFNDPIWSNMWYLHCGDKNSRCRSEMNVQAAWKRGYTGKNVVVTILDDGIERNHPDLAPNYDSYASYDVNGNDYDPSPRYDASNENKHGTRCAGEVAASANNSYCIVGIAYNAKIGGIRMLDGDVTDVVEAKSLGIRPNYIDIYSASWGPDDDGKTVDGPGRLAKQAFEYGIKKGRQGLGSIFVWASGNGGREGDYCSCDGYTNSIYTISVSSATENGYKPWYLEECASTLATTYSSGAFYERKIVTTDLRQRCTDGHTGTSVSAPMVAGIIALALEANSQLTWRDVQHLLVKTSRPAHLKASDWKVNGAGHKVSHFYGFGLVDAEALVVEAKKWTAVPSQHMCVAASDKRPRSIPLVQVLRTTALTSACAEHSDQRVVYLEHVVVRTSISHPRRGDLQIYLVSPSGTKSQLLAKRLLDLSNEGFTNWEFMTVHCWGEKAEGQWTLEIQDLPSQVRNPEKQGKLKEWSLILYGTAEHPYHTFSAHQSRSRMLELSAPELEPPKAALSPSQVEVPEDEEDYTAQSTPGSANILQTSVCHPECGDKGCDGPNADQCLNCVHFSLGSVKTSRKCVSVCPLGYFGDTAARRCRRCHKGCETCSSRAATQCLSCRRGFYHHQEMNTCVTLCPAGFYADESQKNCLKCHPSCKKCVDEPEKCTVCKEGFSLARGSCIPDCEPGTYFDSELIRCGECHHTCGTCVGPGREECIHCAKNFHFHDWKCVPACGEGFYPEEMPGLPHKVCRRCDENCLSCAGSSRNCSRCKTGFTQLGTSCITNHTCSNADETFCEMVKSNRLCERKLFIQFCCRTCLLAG

[4] = Drug uptake in human DU145 cells at 1 uM after 48 hrs using FITC-labeled compounds by propidium iodide/ trypan blue-dual staining based flow cytometry; type: ADME, cell-based; conditions: du-145, 1 h, in the assay text read “1 hr” for “48 hrs”
Method in brief: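 DU145 cells plated at 200000 per 100 mm dish and grown 48 h at 37 °C. FITC-labelled analogue added at 1 µM for 1 h at 37 °C. Cells harvested with 0.05% trypsin and washed in PBS. PI added at 10 µg/mL final just before acquisition. A parallel set was quenched with 0.04% trypan blue. Flow cytometry on ≥10000 events with 488/638 nm lasers.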

DU-145 [5] = experiment: Antiproliferative activity against human DU145 cells at <150 uM after 72 hrs by MTT assay; type: functional, cell-based
Method in brief: (§2)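 Doses tested up to 150 µM. MTT read-out on DU145 (RPMI-1640, 5% FBS) or LNCaP (RPMI-1640, 10% FBS).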

LNCaP [6] = experiment: Antiproliferative activity against human LNCAP cells at <150 uM after 72 hrs by MTT assay; type: functional, cell-based; method in brief: as §2
[7] = Half life in human plasma; type: ADME, cell-free

Sequence of Furin (P09958 whole entry): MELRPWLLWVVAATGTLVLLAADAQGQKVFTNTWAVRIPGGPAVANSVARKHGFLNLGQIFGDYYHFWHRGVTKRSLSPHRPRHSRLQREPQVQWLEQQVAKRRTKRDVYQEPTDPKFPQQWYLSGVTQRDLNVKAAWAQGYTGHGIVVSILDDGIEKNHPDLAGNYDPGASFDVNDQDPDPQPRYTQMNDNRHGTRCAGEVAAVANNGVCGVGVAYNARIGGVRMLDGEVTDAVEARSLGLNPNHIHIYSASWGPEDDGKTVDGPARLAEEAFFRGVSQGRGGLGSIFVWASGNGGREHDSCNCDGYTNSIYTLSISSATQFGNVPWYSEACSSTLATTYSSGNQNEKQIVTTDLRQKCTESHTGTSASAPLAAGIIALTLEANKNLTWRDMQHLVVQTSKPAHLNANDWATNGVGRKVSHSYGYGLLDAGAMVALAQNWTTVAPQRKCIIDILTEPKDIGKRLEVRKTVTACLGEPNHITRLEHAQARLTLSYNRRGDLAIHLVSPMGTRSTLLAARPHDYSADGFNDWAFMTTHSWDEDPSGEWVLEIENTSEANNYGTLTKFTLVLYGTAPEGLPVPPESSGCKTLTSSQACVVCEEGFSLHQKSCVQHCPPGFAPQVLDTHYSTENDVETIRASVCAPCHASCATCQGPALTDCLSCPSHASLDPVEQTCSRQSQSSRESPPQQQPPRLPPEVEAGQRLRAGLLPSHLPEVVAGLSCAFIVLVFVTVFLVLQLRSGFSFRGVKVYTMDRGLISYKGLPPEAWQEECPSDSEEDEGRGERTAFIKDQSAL

Row | Compound | pIC50 (LNCaP [1]) | Ratio Ki (Homo sapiens) | pIC50 (DU-145 [2]) | pKi (Furin) | pKi [3] | also measured
1 | CC(=O)N[C@H](CC(C)C)C(=O)N[C@@H](CC(C)C)C(=O)N[C@@H](CC(C)C)C(=O)N[C@@H](CC(C)C)C(=O)N[C@@H](CCCNC(=N)N)C(=O)N[C@H](C(=O)N[C@@H](CCCCN)C(=O)NCc1ccc(C(=N)N)c(N)c1)C(C)C | 4.24 | 4 | 4.21 | 7.22 | 7.85 | 
2 | CC(=O)N[C@H](CC(C)C)C(=O)N[C@@H](CC(C)C)C(=O)N[C@@H](CC(C)C)C(=O)N[C@@H](CC(C)C)C(=O)N[C@@H](CCCNC(=N)N)C(=O)N[C@H](C(=O)N[C@@H](CCCCN)C(=O)NCCc1ccc(C(=N)N)cc1)C(C)C | 4.10 | 2 | 4.10 | 7.39 | 7.77 | 
3 | CC(=O)N[C@H](CC(C)C)C(=O)N[C@@H](CC(C)C)C(=O)N[C@@H](CC(C)C)C(=O)N[C@@H](CC(C)C)C(=O)N[C@@H](CCCNC(=N)N)C(=O)N[C@H](C(=O)N[C@@H](CCCCN)C(=O)NCC#CCNC(=N)N)C(C)C | 3.90 | 2 | 3.96 | 7.22 | 7.49 | 
4 | CC(C)C[C@H](NC(=O)[C@H](CC(C)C)NC(=O)[C@H](CC(C)C)NC(=O)[C@@H](CC(C)C)NC(=O)CCN)C(=O)N[C@@H](CCCNC(=N)N)C(=O)N[C@H](C(=O)N[C@@H](CCCCN)C(=O)NCc1ccc(C(=N)N)cc1)C(C)C |  |  |  |  |  | Drug uptake [4]: Active
5 | CC(=O)N[C@H](CC(C)C)C(=O)N[C@@H](CC(C)C)C(=O)N[C@@H](CC(C)C)C(=O)N[C@@H](CC(C)C)C(=O)N[C@@H](CCCNC(=N)N)C(=O)N[C@H](C(=O)N[C@@H](CCCCN)C(=O)NCc1ccc2c(N)n[nH]c2c1)C(C)C |  | 1 |  | 6.08 | 6.15 | IC50 (LNCaP [1]): Nd(Insoluble); IC50 (DU-145 [2]): Nd(Insoluble)
6 | CC(=O)N[C@H](CC(C)C)C(=O)N[C@@H](CC(C)C)C(=O)N[C@@H](CC(C)C)C(=O)N[C@@H](CC(C)C)C(=O)N[C@@H](CCCNC(=N)N)C(=O)N[C@H](C(=O)N[C@@H](CCCCN)C(=O)N[C@@H](CCCNC(=N)N)C(N)=O)C(C)C |  | 32 |  |  |  | 
7 | CC(=O)N[C@H](CC(C)C)C(=O)N[C@@H](CC(C)C)C(=O)N[C@@H](CC(C)C)C(=O)N[C@@H](CC(C)C)C(=O)N[C@@H](CCCNC(=N)N)C(=O)N[C@H](C(=O)N[C@@H](CCCCN)C(=O)NCc1ccc(C(=N)N)c(O)c1)C(C)C | 3.95 | 5 | 4.30 | 6.62 | 7.28 | 
8 | CC(=O)N[C@H](CC(C)C)C(=O)N[C@@H](CC(C)C)C(=O)N[C@@H](CC(C)C)C(=O)N[C@@H](CC(C)C)C(=O)N[C@@H](CCCNC(=N)N)C(=O)N[C@H](C(=O)N[C@@H](CCCCN)C(=O)NCc1ccc(C(=N)N)cc1)C(C)C (Ac-[dL]LLLRVK-{NH(4-amidinobenzyl)}) |  | 2 |  |  |  | 
9 | CC(=O)N[C@H](CC(C)C)C(=O)N[C@@H](CC(C)C)C(=O)N[C@@H](CC(C)C)C(=O)N[C@@H](CC(C)C)C(=O)N[C@@H](CCCNC(=N)N)C(=O)N[C@H](C(=O)N[C@@H](CCCCN)C(=O)NCc1ccc(C(=N)N)nc1)C(C)C | 3.85 | 8 | 3.89 | 7.67 | 8.59 | 
10 | CC(=O)N[C@H](CC(C)C)C(=O)N[C@@H](CC(C)C)C(=O)N[C@@H](CC(C)C)C(=O)N[C@@H](CC(C)C)C(=O)N[C@@H](CCCNC(=N)N)C(=O)N[C@H](C(=O)N[C@@H](CCCCN)C(=O)NCc1c(F)c(F)c(C(=N)N)c(F)c1F)C(C)C | 3.64 | 2 | 4.16 | 6.22 | 6.62 | 
11 | CC(C)C[C@H](NC(=O)[C@H](CC(C)C)NC(=O)[C@H](CC(C)C)NC(=O)[C@@H](CC(C)C)NC(=O)CCN)C(=O)N[C@@H](CCCNC(=N)N)C(=O)N[C@H](C(=O)N[C@@H](CCCCN)C(=O)NCc1ccc(C(=N)N)nc1)C(C)C |  |  |  |  |  | Drug uptake [4]: Active
12 | CC(=O)N[C@H](CC(C)C)C(=O)N[C@@H](CC(C)C)C(=O)N[C@@H](CC(C)C)C(=O)N[C@@H](CC(C)C)C(=O)N[C@@H](CCCNC(=N)N)C(=O)N[C@H](C(=O)N[C@@H](CCCCN)C(=O)NCc1ccc2c(N)noc2c1)C(C)C |  | 1 |  | 6.21 | 6.30 | IC50 (LNCaP [1]): Nd(Insoluble); IC50 (DU-145 [2]): Nd(Insoluble)
13 | CC(=O)N[C@H](CC(C)C)C(=O)N[C@@H](CC(C)C)C(=O)N[C@@H](CC(C)C)C(=O)N[C@@H](CC(C)C)C(=O)N[C@@H](CCCNC(=N)N)C(=O)N[C@H](C(=O)N[C@@H](CCCCN)C(=O)NC/C=C/CNC(=N)N)C(C)C | 3.68 | 3 | 4.40 | 7.42 | 7.89 | 
14 | CC(=O)N[C@H](CC(C)C)C(=O)N[C@@H](CC(C)C)C(=O)N[C@@H](CC(C)C)C(=O)N[C@@H](CC(C)C)C(=O)N[C@@H](CCCNC(=N)N)C(=O)N[C@H](C(=O)N[C@@H](CCCCN)C(=O)N[C@H](CO)CCCNC(=N)N)C(C)C |  |  |  | 6.60 | 6.72 | Activity (DU-145 [5]): inactive; Activity (LNCaP [6]): inactive
15 | Ac-LLLLRVKR-NH2 | 4.35 |  | 4.60 |  |  | half-life [7]: 102 min
